# How the values were obtained:
# [1] = test system: Staphylococcus aureus; test: Antibacterial activity against methicillin-sensitive Staphylococcus aureus ATCC 25923 after 24 hrs by resazurin dye based microdilution assay; format: functional; details: ATCC 25923, 24 h
# In short: (§1)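 MIC taken as the lowest concentration giving visible inhibition and/or by resazurin (1 mg/mL). Gentamicin was the control. Run in duplicate, repeated at least three times.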
# [2] = test system: Trypanosoma cruzi; test: Antitrypanosomal activity against Trypanosoma cruzi Tulahuen intracellular amastigote harboring LacZ infected in human U937 cells after 72 hrs by CPRG/Nonidet reagent based spectrophotometric method; format: functional, cell-based; details: U-937, 72 h
# In short: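 U-937 cells at 2.5 × 10^5 cells/mL in RPMI-1640 with 10% serum and 0.1 µg/mL PMA were infected with β-galactosidase-transfected Tulahuen epimastigotes at 5 parasites per cell. Infected cells were exposed to 50, 12.5, 3.125 and 0.78 µg/mL for 72 h. CPRG (100 uM) and 0.1% Nonidet P-40 were added for 3 h, read at 570 nm. EC50 by Probit. Triplicate, at least two experiments; benznidazole as reference.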
# [3] = test system: Candida albicans; test: Growth inhibition of Candida albicans ATCC 10231 at 62.5 ug/ml incubated for 48 hrs under dark condition by broth microdilution method relative to control; format: functional; details: ATCC 10231, 48 h, read-out: GI
# In short: (§2)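 CLSI M27-A3 broth microdilution in RPMI-1640, DMSO ≤1%. Inoculum 1-5 × 10^3 CFU/mL. Incubated 48 h at 30 °C, dark. % inhibition = 100 − (OD405 test − sterility control)/(OD405 growth control − sterility control), with growth and sterility control wells. Triplicate.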
# [4] = test system: Staphylococcus aureus; test: Antibacterial activity against methicillin-resistant Staphylococcus aureus ATCC 43300 after 24 hrs by resazurin dye based microdilution assay; format: functional; details: ATCC 43300, 24 h
# In short: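 Broth microdilution in Mueller Hinton broth, inoculum 5 × 10^5 – 8 × 10^5. Compound stocks diluted in MHB with 5% DMSO and 0.1% Tween 80. Incubation 24 h at 35-37 °C. MIC is the lowest concentration with visible growth inhibition and/or by resazurin (1 mg/mL) read-out. Gentamicin as control. Run in duplicate, replicated at least three times.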
# [5] = test system: Candida albicans; test: Growth inhibition of Candida albicans ATCC 10231 at 125 ug/ml incubated for 48 hrs under dark condition by broth microdilution method relative to control; format: functional; details: ATCC 10231, 48 h, read-out: GI; in short: as §2
# [6] = test system: Plasmodium falciparum; test: Antiplasmodial activity against chloroquine-sensitive Plasmodium falciparum 3D7 assessed as reduction in parasitic LDH activity after 48 hrs by Malstat reagent based […] method; format: functional; details: 3D7, 48 h
# In short: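 Unsynchronized P. falciparum 3D7 at 0.5% parasitemia and 1% hematocrit in RPMI with 3% Albumax II. Exposed to 100, 25, 6.25 and 1.56 µg/mL for 48 h at 37 °C under 90% N2/5% CO2/5% O2. After three freeze-thaw cycles, LDH measured with Malstat and NBT/PES, 1 h in the dark, read at 650 nm. IC50 by Probit; triplicate, ≥2 experiments.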
# [7] = test system: Candida albicans; test: Growth inhibition of Candida albicans ATCC 10231 at 15.62 ug/ml incubated for 48 hrs under dark condition by broth microdilution method relative to control; format: functional; details: ATCC 10231, 48 h, read-out: GI; in short: as §2
# [8] = test system: U-937; test: Cytotoxicity against human U937 cells after 72 hrs by MTT assay; format: cell-based; details: u-937, 72 h
# In short: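 Exponentially growing U-937 at 1 × 10^5 cells/mL in RPMI-1640 with 10% FBS were exposed to 200, 50, 12.5 and 3.125 µg/mL for 72 h at 37 °C, 5% CO2. MTT for 3 h, stopped with isopropanol/SDS, formazan read at 570 nm, blank-corrected. LC50 by Probit from % viability against untreated cells. Triplicate, at least two independent experiments.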
# [9] = test system: Leishmania panamensis; test: Antileshmanial activity against EpiR/GFP fused Leishmania panamensis MHOM/CO/87/UA140 intracellular amastigotes infected in human […] cells after 72 hrs by flow cytometric method; format: functional, cell-based; details: MHOM/CO/87/UA140, 72 h
# In short: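 PMA-treated U-937 cells (3 × 10^5 cells/mL) infected with stationary-phase GFP L. panamensis promastigotes (15:1), 3 h at 34 °C, then washed. After 24 h, compounds added at 50, 12.5, 3.125 and 0.78 µg/mL for 72 h at 37 °C. EC50 by Probit; triplicate, two experiments.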
# [10] = test system: Pseudomonas aeruginosa; test: Antibacterial activity against Pseudomonas aeruginosa ATCC 27853 after 24 hrs by resazurin dye based microdilution assay; format: functional; details: ATCC 27853, 24 h; in short: as §1
# [11] = test system: Cryptococcus neoformans; test: Growth inhibition of Cryptococcus neoformans ATCC 32264 at 7.8 ug/ml incubated for 48 hrs under dark condition by broth microdilution method relative to control; format: functional; details: ATCC 32264, 48 h, read-out: GI; in short: as §2
# [12] = test system: Cryptococcus neoformans; test: Growth inhibition of Cryptococcus neoformans ATCC 32264 at 31.25 ug/ml incubated for 48 hrs under dark condition by broth microdilution method relative to control; format: functional; details: ATCC 32264, 48 h, read-out: GI; in short: as §2
# [13] = test system: Candida albicans; test: Antifungal activity against Candida albicans ATCC 10231 incubated for 48 hrs under dark condition by broth microdilution method; format: functional; details: ATCC 10231, 48 h
# In short: (§3)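 CLSI M27-A3 broth microdilution in RPMI-1640, DMSO ≤1%, compounds at 250-0.98 µg/mL final. Inoculum 1-5 × 10^3 CFU/mL. Incubated 48 h at 30 °C in a moist dark chamber, read at OD405. MIC80 and MIC50 taken from % inhibition dose-response curves (mean ± SEM, triplicate). Amphotericin B was the positive control.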
# [14] = test system: Escherichia coli; test: Antibacterial activity against Escherichia coli ATCC 25922 after 24 hrs by resazurin dye based microdilution assay; format: functional; details: ATCC 25922, 24 h; in short: as §1
# [15] = test system: Cryptococcus neoformans; test: Growth inhibition of Cryptococcus neoformans ATCC 32264 at 62.5 ug/ml incubated for 48 hrs under dark condition by broth microdilution method relative to control; format: functional; details: ATCC 32264, 48 h, read-out: GI; in short: as §2
# [16] = test system: Cryptococcus neoformans; test: Growth inhibition of Cryptococcus neoformans ATCC 32264 at 125 ug/ml incubated for 48 hrs under dark condition by broth microdilution method relative to control; format: functional; details: ATCC 32264, 48 h, read-out: GI; in short: as §2
# [17] = test system: Candida albicans; test: Growth inhibition of Candida albicans ATCC 10231 at 31.25 ug/ml incubated for 48 hrs under dark condition by broth microdilution method relative to control; format: functional; details: ATCC 10231, 48 h, read-out: GI; in short: as §2
# [18] = test system: Klebsiella pneumoniae; test: Antibacterial activity against carbapenemase positive Klebsiella pneumoniae BAA 1705 after 24 hrs by resazurin dye based microdilution assay; format: functional; details: BAA 1705, 24 h; in short: as §1
# [19] = test system: Candida albicans; test: Growth inhibition of Candida albicans ATCC 10231 at 3.4 ug/ml incubated for 48 hrs under dark condition by broth microdilution method relative to control; format: functional; details: ATCC 10231, 48 h, read-out: GI
# [20] = test system: Candida albicans; test: Growth inhibition of Candida albicans ATCC 10231 at 250 ug/ml incubated for 48 hrs under dark condition by broth microdilution method relative to control; format: functional; details: ATCC 10231, 48 h, read-out: GI; in short: as §2
# [21] = test system: Cryptococcus neoformans; test: Growth inhibition of Cryptococcus neoformans ATCC 32264 at 250 ug/ml incubated for 48 hrs under dark condition by broth microdilution method relative to control; format: functional; details: ATCC 32264, 48 h, read-out: GI; in short: as §2
# [22] = test system: Klebsiella pneumoniae; test: Antibacterial activity against ESBL positive Klebsiella pneumoniae ATCC 700603 after 24 hrs by resazurin dye based microdilution assay; format: functional; details: Klebsiella pneumoniae, 700603, 24 h; in short: as §1
# [23] = test system: Candida albicans; test: Growth inhibition of Candida albicans ATCC 10231 at 7.8 ug/ml incubated for 48 hrs under dark condition by broth microdilution method relative to control; format: functional; details: ATCC 10231, 48 h, read-out: GI; in short: as §2
# [24] = test system: Cryptococcus neoformans; test: Growth inhibition of Cryptococcus neoformans ATCC 32264 at 3.4 ug/ml incubated for 48 hrs under dark condition by broth microdilution method relative to control; format: functional; details: ATCC 32264, 48 h, read-out: GI
# [25] = test system: Cryptococcus neoformans; test: Growth inhibition of Cryptococcus neoformans ATCC 32264 at 15.62 ug/ml incubated for 48 hrs under dark condition by broth microdilution method relative to control; format: functional; details: ATCC 32264, 48 h, read-out: GI; in short: as §2
# [26] = test system: Staphylococcus aureus; test: Antibacterial activity against vancomycin-intermediate Staphylococcus aureus after 24 hrs by resazurin dye based microdilution assay; format: functional; in short: as §1
# [27] = test system: Neisseria gonorrhoeae; test: Antibacterial activity against beta lactamase positive Neisseria gonorrhoeae ATCC 31426 by oxidase test; format: functional
# In short: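 Agar dilution MIC on GC agar with 1% isovitalex containing increasing compound concentrations. Plates inoculated with about 1×10^4 CFU (5 µL). MIC is the lowest concentration that inhibited growth, with growth confirmed by oxidase test. Run in duplicate, repeated at least three times.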
# [28] = test system: Cryptococcus neoformans; test: Antifungal activity against Cryptococcus neoformans ATCC 32264 incubated for 48 hrs under dark condition by broth microdilution method; format: functional; details: ATCC 32264, 48 h; in short: as §3
SMILES,MIC [1] [µg/mL],EC50 [2] [µg/mL],inhibition of growth at 62.5 µg/mL [3] [%],MIC [4] [µg/mL],inhibition of growth at 125 µg/mL [5] [%],EC50 [6] [µg/mL],inhibition of growth at 15.62 µg/mL [7] [%],LC50 [8] [µg/mL],EC50 [9] [µg/mL],MIC [10] [µg/mL],inhibition of growth at 7.8 µg/mL [11] [%],inhibition of growth at 31.25 µg/mL [12] [%],MIC50 [13] [µg/mL],MIC80 [13] [µg/mL],MIC [14] [µg/mL],inhibition of growth at 62.5 µg/mL [15] [%],inhibition of growth at 125 µg/mL [16] [%],inhibition of growth at 31.25 µg/mL [17] [%],MIC [18] [µg/mL],inhibition of growth at 3.4 µg/mL [19] [%],also measured
Clc1ccc2c(Nc3cccc(C4CC(c5ccc(Br)cc5)=NN4c4ccccc4)c3)ccnc2c1 (stereo not given),> 1000,6.67,12.6,> 1000,26.3,5.54,8.46,9.2,3.59,> 1000,7.67,11.8,≥ 250,≥ 250,> 1000,20,20.1,9.65,> 1000,3.09,inhibition of growth at 250 µg/mL [20]: 44.9%; inhibition of growth at 250 µg/mL [21]: 45.1%; MIC [22]: > 1000 µg/mL; inhibition of growth at 7.8 µg/mL [23]: 4.31%; inhibition of growth at 3.4 µg/mL [24]: 3.29%; inhibition of growth at 15.62 µg/mL [25]: 7.94%; MIC [26]: > 1000 µg/mL; MIC [27]: > 1000 µg/mL; MIC50 [28]: ≥ 250 µg/mL; MIC80 [28]: ≥ 250 µg/mL
COc1ccc(C2=NN(c3cc(Cl)cc(Cl)c3)C(c3cccc(Nc4ccnc5cc(Cl)ccc45)c3)C2)cc1 (stereo not given),> 1000,31,9.34,> 1000,10.3,10.4,1.75,> 200,12.6,> 1000,0,3.09,≥ 250,≥ 250,> 1000,6.18,10.2,5.03,> 1000,1.02,inhibition of growth at 250 µg/mL [20]: 27.9%; inhibition of growth at 250 µg/mL [21]: 43%; MIC [22]: > 1000 µg/mL; inhibition of growth at 7.8 µg/mL [23]: 1.72%; inhibition of growth at 3.4 µg/mL [24]: 0%; inhibition of growth at 15.62 µg/mL [25]: 2.11%; MIC [26]: > 1000 µg/mL; MIC [27]: > 1000 µg/mL; MIC50 [28]: ≥ 250 µg/mL; MIC80 [28]: ≥ 250 µg/mL

# Reference: ChEMBL document CHEMBL4038284, “Synthesis of novel quinoline-based 4,5-dihydro-1H-pyrazoles as potential anticancer, antifungal, antibacterial and antiprotozoal agents” (Eur J Med Chem, 2017)
